Measurements: ChEMBL document CHEMBL4414663, “Pyrazole-4-Carboxamide (YW2065): A Therapeutic Candidate for Colorectal Cancer via Dual Activities of Wnt/β-Catenin Signaling Inhibition and AMP-Activated Protein Kinase (AMPK) Activation” (J Med Chem, 2019)
Activity calls are given as the source filed them. The calls are words filed in the database; no cut-off is given here.

Key:
SW480 [1] = assay: Growth inhibition of human SW480 cells at 50 uM by Cell-titer-fluor reagent based assay relative to control; type: functional; details: read-out: GI
SW480 [2] = assay: Growth inhibition of human SW480 cells by Cell-titer-fluor reagent based assay; type: functional
[3] = Inhibition of Wnt/beta-Catenin signaling (unknown origin) expressed in recombinant human Wnt-3a-induced Wnt-HEK293 cells incubated for 24 hrs by luciferase reporter gene assay; type: cell-based
In short: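 Stably transfected Wnt-HEK293 cells, 2000/well in DMEM + 10% FBS, incubated overnight at 37 °C. Compounds pin-transferred, then recombinant human Wnt-3a added (200 ng/mL stock); unstimulated control wells received medium. After 24 h at 37 °C, ONE-Glo luminescence read after 30 min at room temperature; CellTiter-Fluor viability read in parallel. IC50 reported as mean ± SD of three independent experiments.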

Homo sapiens [4] = species: Homo sapiens; assay: Inhibition of Wnt/beta-Catenin signaling (unknown origin) expressed in recombinant human Wnt-3a-induced Wnt-HEK293 cells assessed as increase in beta-catenin degradation at 1 uM by Western blot analysis; type: cell-based
[5] = target: AMP-activated protein kinase, AMPK (Homo sapiens) (UniProt P54646+O43741+P54619+Q9UGJ0+Q9Y478+Q13131+Q9UGI9); assay: Activation of AMPK in HEK293 cells over-expressing Axin-1 assessed as increase in AMPK phosphorylation at T172 residue at 10 uM incubated for 24 hrs by Western blot analysis; type: cell-based
Homo sapiens [6] = species: Homo sapiens; assay: Potency index, ratio of IC50 for pyrvinium to test compound for inhibition of Wnt/beta-Catenin signaling (unknown origin) expressed in recombinant human Wnt-3a-induced Wnt-HEK293 cells incubated for 24 hrs by luciferase reporter gene assay; type: cell-based
Homo sapiens [7] = species: Homo sapiens; assay: Potency index, ratio of IC50 for XAV939 to test compound for inhibition of Wnt/beta-Catenin signaling (unknown origin) expressed in recombinant human Wnt-3a-induced Wnt-HEK293 cells incubated for 24 hrs by luciferase reporter gene assay; type: cell-based

GI50 (SW480 [2]) | IC50 [3] | SMILES | inhibition of growth at 50 µM (SW480 [1]) | other results
9000 nM | 14 nM | Cc1c(C(=O)Nc2ccc3ccccc3n2)cnn1-c1cccc(Cl)c1F | > 50% | 
7200 nM | 26 nM | Cc1cccc(C)c1-n1ncc(C(=O)Nc2ccc3ccccc3n2)c1C | > 50% | 
 | 16 nM | Cc1c(C(=O)Nc2ccc3ccccc3n2)cnn1-c1ccc(F)cc1F |  | 
24600 nM | 14 nM | Cc1ccc(C)c(-n2ncc(C(=O)Nc3ccc4ccccc4n3)c2C)c1 | > 50% | 
9700 nM | 1.2 nM | CCc1ccccc1-n1ncc(C(=O)Nc2ccc3ccccc3n2)c1C | > 50% | 
 | 637 nM | Cc1cc(C(=O)Nc2ccc3ccccc3n2)nn1-c1ccccc1 |  | 
> 50000 nM | 450 nM | Oc1nc(-c2ccc(C(F)(F)F)cc2)nc2c1CSCC2 |  | 
 | 29 nM | O=C(Nc1ccc2ccccc2n1)c1cnn(-c2ccccc2)c1Cl |  | 
 | 250 nM | Cc1ccccc1-n1nc(C(=O)Nc2ccc3ccccc3n2)cc1C |  | 
3700 nM | 750 nM | Cc1cc(/C=C/c2ccc3cc(N(C)C)ccc3[n+]2C)c(C)n1-c1ccccc1 [PYRVINIUM] |  | inhibition (Homo sapiens [4]): Active
 | 380 nM | CCc1ccccc1-n1ncc(C(=O)Nc2cccc(C)n2)c1C |  | 
 | 140 nM | O=C(Nc1ccc2ccccc2n1)c1nn(-c2ccccc2)c2c1CCC2 |  | 
 | 3.7 nM | O=C(Nc1ccc2ccccc2n1)c1cnn(-c2ccccc2)c1Br |  | 
 | 1.7 nM | CCc1c(C(=O)Nc2ccc3ccccc3n2)cnn1-c1ccccc1 |  | 
 |  | Cc1ccccc1-n1nnc(C(=O)Nc2ccc3ccccc3n2)c1C |  | inhibition (Homo sapiens [4]): Active; Activity [5]: Active
3900 nM | 3.2 nM | Cc1c(C(=O)Nc2ccc3ccccc3n2)cnn1-c1c(F)cccc1Br | > 50% | 
 | 2.2 nM | Cc1cccnc1-n1ncc(C(=O)Nc2ccc3ccccc3n2)c1C |  | 
17300 nM | 15 nM | CC(C)c1c(C(=O)Nc2ccc3ccccc3n2)cnn1-c1ccccc1 | > 50% | 
 | 6 nM | CN(C)c1c(C(=O)Nc2ccc3ccccc3n2)cnn1-c1ccccc1 |  | 
 | 67 nM | CCc1ccccc1-n1nc(C(=O)Nc2ccc3ccccc3n2)cc1C |  | 
 | 1.6 nM | Cc1c(C(=O)Nc2ccc3ccccc3n2)cnn1-c1c(F)cccc1F |  | 
23900 nM | 2.2 nM | Cc1c(C(=O)Nc2ccc3ccccc3n2)cnn1-c1ccccc1 | > 50% | Ratio IC50 (Homo sapiens [6]): > 300; Ratio IC50 (Homo sapiens [7]): > 200
 | 260 nM | O=C(Nc1ccc2ccccc2n1)c1nn(-c2ccccc2)c2c1CCCC2 |  | 
 | > 1000 nM | CCc1ccccc1-n1ncc(C(=O)Nc2ccc3ccccc3c2)c1C |  | 
33300 nM | 0.92 nM | Cc1c(C(=O)Nc2ccc3ccccc3n2)cnn1-c1ccccc1F | > 50% | 
 | > 1000 nM | CCc1ccccc1-n1ncc(C(=O)Nc2cc3ccccc3cn2)c1C |  | 
